Experimental data taken from article PMC4083110 (Molecular & Cellular Proteomics : MCP, 2014).
Values belong to the substance of their own block, whether it stands above or below them.

Assays:
Conditions in all cases: result in words
[1] = molecular target: T1, SHC1 SH2 domain (Homo sapiens, UniProt P29353); assay: FP saturation binding
T1 sequence (P29353 488-579 limits assumed): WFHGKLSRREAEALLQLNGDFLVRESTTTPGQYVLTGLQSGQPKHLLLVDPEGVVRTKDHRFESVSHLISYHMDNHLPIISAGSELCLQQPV
Outline: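 Tandem SH2 proteins were kept with their linkers. Synthetic phosphotyrosine peptides were run in automated high-throughput FP saturation binding. Millipolarization was fitted to Pobs = Pmax·[Protein]/(KD+[Protein]) by least squares to give KD per protein/peptide pair.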

[2] = molecular target: T2, SHC1 PTB domain (SHC1.PTB) (Homo sapiens, UniProt P29353); assay: FP saturation binding
T2 sequence (P29353 156-339 limits assumed): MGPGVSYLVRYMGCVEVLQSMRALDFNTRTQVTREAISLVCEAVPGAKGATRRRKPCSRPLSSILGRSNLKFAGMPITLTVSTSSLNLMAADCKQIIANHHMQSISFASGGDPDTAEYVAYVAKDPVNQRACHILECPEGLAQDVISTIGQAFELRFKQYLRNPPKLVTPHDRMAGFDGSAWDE
Outline: (§1)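 Multi-SH2 genes were used as tandem proteins that kept the linker residues. Automated high-throughput FP saturation binding was run against 178 synthetic phosphopeptides from RTK, GAB1 and androgen receptor tyrosine sites. Millipolarization readings were fitted to P_obs = Pmax·[Protein]/(K_D+[Protein]) by least squares regression to give K_D.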

[3] = molecular target: T3, PLCG2 SH2 domains (Homo sapiens, UniProt P16885); assay: FP saturation binding, construct not stated
T3 sequence (P16885 532-735 limits assumed): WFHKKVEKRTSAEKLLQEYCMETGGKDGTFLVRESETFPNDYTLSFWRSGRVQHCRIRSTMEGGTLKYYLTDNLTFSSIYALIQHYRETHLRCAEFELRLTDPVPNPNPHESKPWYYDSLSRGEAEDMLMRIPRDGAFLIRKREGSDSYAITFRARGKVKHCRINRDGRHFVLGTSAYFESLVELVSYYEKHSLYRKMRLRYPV
Outline: as §1

[4] = molecular target: T4, PLCG1 SH2 domains (Homo sapiens, UniProt P19174); assay: FP saturation binding, construct not stated
T4 sequence (P19174 550-756 limits assumed): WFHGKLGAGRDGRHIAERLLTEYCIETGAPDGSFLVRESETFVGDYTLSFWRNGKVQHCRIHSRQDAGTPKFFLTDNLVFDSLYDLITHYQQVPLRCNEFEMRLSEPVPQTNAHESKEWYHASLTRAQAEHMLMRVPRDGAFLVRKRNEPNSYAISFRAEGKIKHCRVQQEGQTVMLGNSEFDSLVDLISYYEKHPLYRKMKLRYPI
Outline: as §1

[5] = system: c-Src family kinase SH2 domains; assay: FP saturation binding, domain family; parameters: species or system human
Outline: as §1

[6] = system: PIK3R3 SH2 domains; assay: FP saturation binding, construct not stated; parameters: species or system human
Outline: as §1

[7] = molecular target: PIK3R1 SH2 domains (Homo sapiens, UniProt P27986); assay: FP saturation binding, construct not stated
PIK3R1 SH2 domains, sequence (P27986 2-724): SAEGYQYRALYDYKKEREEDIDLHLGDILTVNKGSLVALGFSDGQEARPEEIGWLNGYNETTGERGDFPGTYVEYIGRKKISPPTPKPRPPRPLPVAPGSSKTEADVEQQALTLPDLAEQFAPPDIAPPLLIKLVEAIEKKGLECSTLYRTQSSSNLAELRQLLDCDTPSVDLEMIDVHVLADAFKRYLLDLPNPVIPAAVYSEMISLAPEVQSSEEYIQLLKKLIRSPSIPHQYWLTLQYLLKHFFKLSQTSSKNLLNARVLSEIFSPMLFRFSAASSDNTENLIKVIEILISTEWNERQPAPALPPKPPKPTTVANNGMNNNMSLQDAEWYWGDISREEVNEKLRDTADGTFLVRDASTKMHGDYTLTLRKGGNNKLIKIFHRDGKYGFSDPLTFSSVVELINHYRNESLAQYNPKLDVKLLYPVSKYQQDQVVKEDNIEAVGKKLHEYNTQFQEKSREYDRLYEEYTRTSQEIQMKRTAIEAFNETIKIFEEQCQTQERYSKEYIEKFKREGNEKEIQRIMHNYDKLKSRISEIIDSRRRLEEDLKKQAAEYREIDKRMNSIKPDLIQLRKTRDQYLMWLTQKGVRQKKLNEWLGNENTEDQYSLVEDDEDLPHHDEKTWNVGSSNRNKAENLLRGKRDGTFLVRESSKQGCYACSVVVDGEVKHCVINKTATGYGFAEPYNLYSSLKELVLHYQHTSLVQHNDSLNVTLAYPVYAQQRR
Outline: as §1

[8] = molecular target: T5, RASA1 SH2 domains (Homo sapiens, UniProt P20936); assay: FP saturation binding, construct not stated
T5 sequence (P20936 181-441 limits assumed): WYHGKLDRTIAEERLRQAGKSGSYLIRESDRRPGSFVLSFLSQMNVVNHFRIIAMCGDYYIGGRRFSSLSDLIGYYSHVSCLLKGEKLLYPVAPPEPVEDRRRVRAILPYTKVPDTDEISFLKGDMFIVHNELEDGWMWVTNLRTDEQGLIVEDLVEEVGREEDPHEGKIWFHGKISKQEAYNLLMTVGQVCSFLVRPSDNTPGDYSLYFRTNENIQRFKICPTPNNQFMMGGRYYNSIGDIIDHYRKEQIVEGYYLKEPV
Outline: as §1

[9] = molecular target: T6, SH2D1B SH2 domain (Homo sapiens, UniProt O14796); assay: FP saturation binding
T6 sequence (O14796 5-101 limits assumed): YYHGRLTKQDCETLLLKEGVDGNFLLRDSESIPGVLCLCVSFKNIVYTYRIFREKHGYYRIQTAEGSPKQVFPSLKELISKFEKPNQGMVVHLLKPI
Outline: as §1

[10] = molecular target: CRK SH2 domain (Homo sapiens, UniProt P46108); assay: FP saturation binding
CRK SH2 domain, sequence (P46108 13-118 limits assumed): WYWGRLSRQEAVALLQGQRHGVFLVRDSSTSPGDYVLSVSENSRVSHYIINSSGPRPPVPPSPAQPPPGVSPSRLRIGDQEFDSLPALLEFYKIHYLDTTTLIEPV
Outline: as §1

[11] = molecular target: CRKL SH2 domain (Homo sapiens, UniProt P46109); assay: FP saturation binding
CRKL SH2 domain, sequence (P46109 14-102 limits assumed): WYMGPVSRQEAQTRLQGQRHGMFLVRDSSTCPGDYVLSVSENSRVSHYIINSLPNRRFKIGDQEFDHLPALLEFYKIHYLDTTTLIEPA
Outline: as §1

[12] = system: tensin family SH2 domains; assay: FP saturation binding, domain family; parameters: species or system human
Outline: as §1

[13] = molecular target: SH2D1A SH2 domain (Homo sapiens, UniProt O60880); assay: FP saturation binding
SH2D1A SH2 domain, sequence (O60880 6-104 limits assumed): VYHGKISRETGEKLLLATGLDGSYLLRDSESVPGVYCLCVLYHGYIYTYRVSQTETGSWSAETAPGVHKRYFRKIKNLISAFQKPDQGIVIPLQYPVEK
Outline: as §1

[14] = molecular target: T7, Shp2/PTPN11 SH2 domain (Homo sapiens, UniProt Q06124); assay: FP saturation binding, construct not stated
T7 sequence (Q06124 2-593): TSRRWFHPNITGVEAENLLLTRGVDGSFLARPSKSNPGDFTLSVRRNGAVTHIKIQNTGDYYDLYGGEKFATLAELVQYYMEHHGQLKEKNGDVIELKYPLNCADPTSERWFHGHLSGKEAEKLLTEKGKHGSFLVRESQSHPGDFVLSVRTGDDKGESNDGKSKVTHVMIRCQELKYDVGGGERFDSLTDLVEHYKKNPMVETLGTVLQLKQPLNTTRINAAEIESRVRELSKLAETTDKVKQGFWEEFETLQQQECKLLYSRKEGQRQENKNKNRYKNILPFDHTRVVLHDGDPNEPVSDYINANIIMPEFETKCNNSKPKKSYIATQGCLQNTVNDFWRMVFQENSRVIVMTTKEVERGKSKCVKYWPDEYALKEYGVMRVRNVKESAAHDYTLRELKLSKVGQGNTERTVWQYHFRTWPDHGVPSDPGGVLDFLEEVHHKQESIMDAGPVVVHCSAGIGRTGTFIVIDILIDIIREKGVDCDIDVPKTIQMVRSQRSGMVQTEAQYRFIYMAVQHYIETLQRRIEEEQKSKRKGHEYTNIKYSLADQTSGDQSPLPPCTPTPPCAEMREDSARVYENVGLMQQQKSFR
Outline: as §1

interaction with SHC1 SH2 domain [1]: interactions were identified
recruitment of PIK3R3 [6]: high affinity
recruitment of PIK3R1 [7]: confirmed
Substance: SEENXVPMNPNLd [GAB1 Tyr(P)-627]

recruitment of CRK SH2 domain [10]: no CRK SH2 domain interactions
recruitment of RASA1 SH2 domains [8]: confirmed
recruitment of PLCG1 SH2 domains [4]: confirmed
Substance: VSISXDIPPTPGd [GAB1 Tyr(P)-307]

recruitment of PIK3R3 [6]: high affinity
recruitment of PIK3R1 [7]: confirmed
Substance: LDENXVPMNPNSd [GAB1 Tyr(P)-447]

recruitment of CRKL SH2 domain [11]: CRKL SH2 domain interactions
recruitment of CRK SH2 domain [10]: no CRK SH2 domain interactions
Substance: DSSLXNLPRSYSd [GAB1 Tyr(P)-259]

recruitment of CRK SH2 domain [10]: no CRK SH2 domain interactions
interaction with SHC1 SH2 domain [1]: interactions were identified
recruitment of PLCG1 SH2 domains [4]: confirmed
Substance: TDSSXCIPTAGMd [GAB1 Tyr(P)-373]

recruitment of PLCG2 SH2 domains [3]: recruitment sites
recruitment of PLCG1 SH2 domains [4]: recruitment sites
Substance: LPIDXYFPPQKTd [AR Tyr(P)-551]

Continued, substance first:

Substance: FENSXIFDINTId [GAB1 Tyr(P)-83]
interaction with SHC1 SH2 domain [1]: interactions were identified
interaction with SHC1 PTB domain [2]: interactions were observed

Substance: VKPIXFHTQ [AR Tyr(P)-915]
recruitment of PLCG2 SH2 domains [3]: recruitment sites
recruitment of PLCG1 SH2 domains [4]: recruitment sites

Substance: NNYVXIDPTQLPd [c-Kit Tyr(P)-570]
recruitment of c-Src family kinase SH2 domains [5]: recruited

Substance: PGNTXQIPRTFPd [GAB1 Tyr(P)-317]
recruitment of RASA1 SH2 domains [8]: confirmed

Substance: IGEHXVHVNATYd [c-Met Tyr(P)-1349]
recruitment of SH2D1B SH2 domain [9]: moderate affinity
recruitment of PLCG1 SH2 domains [4]: moderate affinity

Substance: CVAPXPSLLSSEd [c-Met Tyr(P)-1365]
recruitment of tensin family SH2 domains [12]: interactions
recruitment of SH2D1A SH2 domain [13]: interactions
recruitment of Shp2/PTPN11 SH2 domain [14]: recruit
recruitment of RASA1 SH2 domains [8]: interactions
recruitment of c-Src family kinase SH2 domains [5]: interactions
recruitment of SH2D1B SH2 domain [9]: interactions
recruitment of PLCG1 SH2 domains [4]: interactions

Substance: SQDCXDIPRAFPd [GAB1 Tyr(P)-406]
recruitment of CRKL SH2 domain [11]: CRKL SH2 domain interactions
recruitment of CRK SH2 domain [10]: no CRK SH2 domain interactions
recruitment of PLCG1 SH2 domains [4]: confirmed

Substance: QEANXVPMTPGTd [GAB1 Tyr(P)-472]
recruitment of PIK3R3 [6]: high affinity
recruitment of PIK3R1 [7]: confirmed

Substance: DITVXLLQGRRLd [c-Met Tyr(P)-1295]
recruitment of Shp2/PTPN11 SH2 domain [14]: recruit

Substance: DPQDXLLLINCQd [GAB1 Tyr(P)-183]
interaction with SHC1 SH2 domain [1]: interactions were identified
interaction with SHC1 PTB domain [2]: interactions were observed
